Measurements: PubChem BioAssay
The source made the active and inactive calls.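 Rule for the calls, unless noted: active = current rise at least 3 SD above the untreated control mean in each of two repeat wells; inactive = the rest.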

Legend:
[1] = nonspecific flux increase, KCNQ1-free cells – parental CHO cells, counter-screen for KCNQ1 potentiator project (AID 493006;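 active = duplicate-averaged activation above buffer control mean plus 5 SD of those controls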;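 for activation: fluorescence ratio of max minus min over baseline after K+ and Tl+ depolarization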); details: parental CHO-K1 cells, FluxOR thallium flux, at 10 µM; hits give high values
In short: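 Benchmarks – buffer and R-L3 controls · Assay system – untransfected host CHO-K1 cells with FluxOR thallium dye · Measure – fluorescence change ratio scaled 0% buffer, 100% R-L3 · Technique – kinetic thallium-flux fluorescence · Timing – overnight 37 °C plating, 90 min RT dye, 20 min compound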

[2] = molecular target: Potassium voltage-gated channel subfamily KQT member 1 (Homo sapiens) (UniProt P51787); test: enhancement of KCNQ1 channel thallium flux – FluxOR thallium flux, CHO cells, duplicates, confirmation (AID 493007;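 active = potentiation averaged over duplicate wells exceeding buffer-only control mean by more than 3 SD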;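 for outcome: cells depolarized by a potassium plus thallium sulfate stimulus after compound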); details: KCNQ1 cell line, FluxOR thallium flux fluorescence, at 10 µM; hits give high values, % of reference activator effect, buffer zero
In short: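 Material: CHO cells stably expressing the KCNQ1 potassium channel / Times: dye 90 min then compound 20 min, both at room temperature / Detection: kinetic thallium influx fluorescence with FluxOR dye, 10 s baseline, 110 s post-stimulus / Benchmarks: buffer-only wells as 0% and R-L3 activator as 100% / Replicates: each compound tested in duplicate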

[3] = molecular target: Potassium voltage-gated channel subfamily KQT member 2 (Rattus norvegicus) (UniProt O88943); test: KCNQ2 thallium flux enhancement – KCNQ2-CHO-K1 cells, selectivity assay for KCNQ1 potentiator project (AID 493009;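 active = mean duplicate potentiation above the buffer control mean plus 5 SD of buffer wells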;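 note: assay conditions were tuned for KCNQ1 rather than KCNQ2 modulators; signal is max minus min fluorescence divided by baseline after thallium stimulus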); details: FluxOR thallium flux fluorescence, at 10 µM; hits give high values, scaled: buffer 0, activator control 100
[4] = molecular target: Potassium voltage-gated channel subfamily KQT member 1 (Homo sapiens) (UniProt P51787); test: KCNQ1 activators by electrophysiology – IonWorks patch clamp, KCNQ1-CHO cells, orthogonal assay for KCNQ1 potentiator project, confirmation (AID 493184); details: automated patch clamp current, at 10 µM; hits give high values;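 for current potentiation: percent change of the same well's current before compound addition so 0% = no change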
In short: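 Probe or stimulus: depolarizing pulse to +40 mV from -90 mV; Material: CHO cells carrying KCNQ1; Compound: one dose, 10 µM final; Signal: automated voltage clamp, amphotericin B perforated patch; Read-out basis: percent current increase versus pre-compound level; Buffer or medium: pH 7.4 external bath; Replication: duplicates.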

Sequence of Potassium voltage-gated channel subfamily KQT member 2 (Rattus norvegicus) (O88943 whole entry, looked up): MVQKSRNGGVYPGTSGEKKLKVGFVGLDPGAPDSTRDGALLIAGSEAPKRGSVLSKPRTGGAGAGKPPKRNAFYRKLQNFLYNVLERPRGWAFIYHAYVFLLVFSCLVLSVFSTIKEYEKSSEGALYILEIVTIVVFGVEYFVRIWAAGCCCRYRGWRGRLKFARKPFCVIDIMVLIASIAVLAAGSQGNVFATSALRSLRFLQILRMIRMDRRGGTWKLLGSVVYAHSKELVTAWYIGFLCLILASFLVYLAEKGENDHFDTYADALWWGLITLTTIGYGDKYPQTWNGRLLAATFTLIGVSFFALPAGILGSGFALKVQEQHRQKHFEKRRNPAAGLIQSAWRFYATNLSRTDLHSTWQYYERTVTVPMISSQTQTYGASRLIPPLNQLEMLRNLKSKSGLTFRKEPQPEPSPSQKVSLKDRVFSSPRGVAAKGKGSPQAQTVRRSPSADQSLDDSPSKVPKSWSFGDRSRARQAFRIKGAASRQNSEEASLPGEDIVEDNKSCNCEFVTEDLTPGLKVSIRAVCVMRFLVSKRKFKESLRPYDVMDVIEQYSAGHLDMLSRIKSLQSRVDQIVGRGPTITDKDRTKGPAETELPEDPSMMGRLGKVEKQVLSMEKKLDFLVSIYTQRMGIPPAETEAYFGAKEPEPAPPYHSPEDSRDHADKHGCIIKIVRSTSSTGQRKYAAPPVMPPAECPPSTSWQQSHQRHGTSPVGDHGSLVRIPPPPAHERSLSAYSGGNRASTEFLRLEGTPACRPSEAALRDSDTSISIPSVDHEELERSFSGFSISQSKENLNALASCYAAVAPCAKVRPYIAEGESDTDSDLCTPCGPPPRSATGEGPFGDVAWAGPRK
Sequence of Potassium voltage-gated channel subfamily KQT member 1 (Homo sapiens) (P51787 whole entry, looked up): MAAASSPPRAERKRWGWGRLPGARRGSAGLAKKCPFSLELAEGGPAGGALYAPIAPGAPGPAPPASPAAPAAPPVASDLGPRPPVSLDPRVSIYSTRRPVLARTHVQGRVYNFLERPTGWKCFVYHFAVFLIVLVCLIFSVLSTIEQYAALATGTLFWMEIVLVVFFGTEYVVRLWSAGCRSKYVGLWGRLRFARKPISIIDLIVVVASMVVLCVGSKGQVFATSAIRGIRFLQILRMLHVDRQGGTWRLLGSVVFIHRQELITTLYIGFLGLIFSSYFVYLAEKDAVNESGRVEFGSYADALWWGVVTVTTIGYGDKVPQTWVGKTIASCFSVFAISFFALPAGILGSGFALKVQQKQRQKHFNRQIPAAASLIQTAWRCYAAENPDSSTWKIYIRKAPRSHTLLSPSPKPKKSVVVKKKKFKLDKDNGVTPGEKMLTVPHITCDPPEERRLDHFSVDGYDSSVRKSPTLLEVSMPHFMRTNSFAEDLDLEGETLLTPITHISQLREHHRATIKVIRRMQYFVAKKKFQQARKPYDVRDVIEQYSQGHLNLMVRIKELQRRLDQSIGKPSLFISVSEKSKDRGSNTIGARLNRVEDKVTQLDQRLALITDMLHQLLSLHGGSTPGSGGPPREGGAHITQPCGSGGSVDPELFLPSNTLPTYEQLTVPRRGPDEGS

SMILES	activation [1]	potentiation [2]	potentiation [3]	outcome [4]	outcome [1]	outcome [2]	outcome [3]	current potentiation [4]
C=CCn1c(=S)[nH]c2sc3c(c2c1=O)CCCC3	294% (active)	97% (active)	294% (active)	inactive				
O=C(CCn1c(=O)sc2ccccc21)NCc1ccco1				inactive	inactive	inactive	inactive	
COc1ccc(-c2nc(CS(=O)CC(=O)NC3CCCC3)c(C)o2)cc1OC (stereo not given)	168% (active)	85% (active)	244% (active)	inactive				
CN(C(=S)NC(=O)c1ccccc1)C1CCCCC1	228% (active)	29% (active)	186% (active)	inactive				
S=c1[nH]c(-c2ccccc2)cn1/N=C/c1cccc2ccccc12	174% (active)	65.5% (active)	184% (active)	inactive				
CCOC(=O)c1sc2nc(C)[nH]c(=S)c2c1C	198% (active)	52% (active)	214% (active)	inactive				
COc1ccc2nc(N3C(=O)/C(=C/c4ccccc4)NC3=S)sc2c1	380% (active)	204% (active)	486% (active)	inactive				
CCCS(=O)(=O)c1c(S(=O)(=O)CCC)c2c(C(N)=O)cccn2c1C(=O)c1ccc(F)cc1				inactive	inactive	inactive	inactive	
Cc1sc2nc(C(C)C)nc(SCC(=O)N3c4ccccc4CC3C)c2c1C (stereo not given)	164% (active)	47.5% (active)	177% (active)	inactive				
O=C(NC(=S)Nc1ccccn1)c1cc(-c2ccccc2)nc2ccccc12		18% (active)		inactive	inactive		inactive	
O=C(c1ccc(-c2ccccc2)cc1)N1CCCC1	188% (active)	217% (active)	233% (active)	inactive				
O=C(Nc1nnc(-c2ccco2)o1)c1cccc(Cl)c1				inactive	inactive	inactive	inactive	
COC(=O)c1ccccc1NC(=O)Cn1c(=O)n(Cc2ccccc2)c(=O)c2c(C)c(C)sc21				inactive	inactive	inactive	inactive	
COc1ccc(N2CCN(C(=O)COC(=O)/C=C/c3ccc(OC(F)F)cc3)CC2)cc1	178% (active)	64.5% (active)	228% (active)	inactive				
Cc1cccc(/C=N/n2c(COc3ccccc3)n[nH]c2=S)c1		60.5% (active)	142% (active)	inactive	inactive			
CCOC(=O)Cc1csc(NC(=S)NC(=O)C(C)(C)C)n1	136% (active)			inactive		inactive	inactive	
CNC(=O)c1nnsc1S(=O)c1ccc(Cl)cc1 (stereo not given)				inactive	inactive	inactive	inactive	
CCOC(=O)c1c(N2C(=O)Nc3ccccc3N2O)n[nH]c1-c1cccc(Cl)c1				inactive	inactive	inactive	inactive	
Cc1cc(C)cc(C(=O)OCC(=O)NCC(F)(F)F)c1				inactive	inactive	inactive	inactive	
CC(C)c1nc(Cl)c(C#N)c2c1CCC2				inactive	inactive	inactive	inactive	

SMILES	activation [1]	potentiation [2]	potentiation [3]	outcome [4]	outcome [1]	outcome [2]	outcome [3]	current potentiation [4]
Oc1ccc(CN2CCCCC2)c2cccnc12	170% (active)	47% (active)	144% (active)	inactive				
Nc1nc(NCc2ccco2)nc(NC2CCCCC2)c1[N+](=O)[O-]				inactive	inactive	inactive	inactive	
CCC(O)(CC)C(=O)NN(C(=O)CCl)c1ccccc1				inactive	inactive	inactive	inactive	
Cc1ccc(F)cc1S(=O)(=O)NCc1ccc(N2CCN(C)CC2)cc1				inactive	inactive	inactive	inactive	
Cc1ccc(S(=O)(=O)NCC(c2ccc3c(c2)OCO3)N2CCOCC2)cc1 (stereo not given)				inactive	inactive	inactive	inactive	
C=CCN(CC=C)C(=S)NC(=O)c1ccc(OC)cc1	187% (active)	43.5% (active)	162% (active)	inactive				
O=C(C1CCCCC1)N1CCCC(c2nc3c(nnn3Cc3ccccc3)c(=O)[nH]2)C1 (stereo not given)				inactive	inactive	inactive	inactive	
Cc1ccccc1NC(=S)NC(=O)c1cc(-c2ccccc2)nc2ccccc12	151% (active)	53% (active)	158% (active)	inactive				
S=c1nc[nH]c2c1sc1nc(-c3ccccc3)c3c(c12)CCCC3	456% (active)	328% (active)	499% (active)	inactive				
O=C1CC(c2cccs2)Cc2nc(NC(=O)C3CC3)ncc21 (stereo not given)				inactive	inactive	inactive	inactive	
Cc1ccc(S(=O)(=O)NN2C(=O)/C(=C/c3cccc(F)c3)SC2=S)cc1	176% (active)	20.5% (active)	152% (active)					37.3% (active)
Cc1cc(OCC(=O)NNC(=O)c2cnccn2)cc(C)c1Cl	200% (active)	22% (active)	279% (active)	inactive				
COC(=O)c1ccc(/C=C/c2ccc3cccc(OC)c3n2)cc1				inactive	inactive	inactive	inactive	
C=C1CCN(c2ccc(C(=O)NCc3ccc(C)cc3)cc2[N+](=O)[O-])CC1	164% (active)	19.5% (active)		inactive			inactive	
O=C(NC(=S)NC1CCCCC1)c1ccc(F)cc1				inactive	inactive	inactive	inactive	
COc1cccc(C2=NOC(C(=O)NCc3ccccc3)C2)c1 (stereo not given)				inactive	inactive	inactive	inactive	
Cc1ccc(C(=O)CC(=O)COc2ccc(Cl)cc2C)cc1		180% (active)	209% (active)	inactive	inactive			
O=C(C1=C(O)C(=O)N(CC2CCCO2)C1c1ccc(Cl)cc1Cl)c1ccco1 (stereo not given)				inactive	inactive	inactive	inactive	
O=C(CC1C(=O)NCCN1Cc1cccc(F)c1)NCCCN1CCCC1=O (stereo not given)				inactive	inactive	inactive	inactive	
COc1ccc(-c2nnc(Nc3nc4c(OC)cccc4s3)o2)cc1	468% (active)	164% (active)	392% (active)	inactive				

SMILES	activation [1]	potentiation [2]	potentiation [3]	outcome [4]	outcome [1]	outcome [2]	outcome [3]	current potentiation [4]
CC1CCCC(NC(=S)NC(=O)c2cncc(Br)c2)C1C (stereo not given)		32% (active)		inactive	inactive		inactive	
O=C(NC(=S)N1CCCC1)c1ccc(Cl)cc1	150% (active)			inactive		inactive	inactive	
COCCN(Cc1cc2cc3c(cc2nc1Cl)OCO3)C(=O)c1ccc(C)cc1				inactive	inactive	inactive	inactive	
CC(C)CC(=O)O/N=C1\C(=O)N(c2ccccc2)c2ccccc21				inactive	inactive	inactive	inactive	
CCC(=O)NC(=Nc1nc2ccccc2s1)NC(=O)CC				inactive	inactive	inactive	inactive	
CCCOc1ccc(CN(CCC#N)C(=S)NC(=O)c2ccccc2)cc1	288% (active)	134% (active)	303% (active)	inactive				
COC(=O)[C@@H]1CCCN1C(=O)CCc1nnc(CCC2CCCCC2)o1				inactive	inactive	inactive	inactive	
CCOc1ccc(-c2c(=O)n(O)c3ccccc3[n+]2[O-])cc1	224% (active)	59.5% (active)	254% (active)	inactive				
CC(C)N(Cc1ccccc1)C(=S)NC(=O)C1(C)CC1(Cl)Cl (stereo not given)	357% (active)	138% (active)	354% (active)	inactive				
O=C(NCc1ccccn1)c1ccc(COc2ccc(Cl)cc2)o1	138% (active)	26.5% (active)	156% (active)	inactive				
OCCN1CCN(CCCN2c3ccccc3Sc3ccc(Cl)cc32)CC1				inactive	inactive	inactive	inactive	
C=CCN(CC=C)C(=S)NC(=O)c1ccc([N+](=O)[O-])cc1	366% (active)	137% (active)	359% (active)	inactive				
CCN(CC)CCCNC(=O)c1[nH]c2ccccc2c1Sc1ccc(Cl)cc1		73% (active)			inactive		inactive	29.6% (active)
O=C(NC(=S)Nc1ccccc1N1CCCCC1)c1ccc(F)cc1Cl		49.5% (active)		inactive	inactive		inactive	
COc1ccccc1-c1cc(C(=O)Nc2cccnc2)no1	314% (active)	112% (active)	398% (active)	inactive				
Fc1ccc(-c2csc(=S)[nH]2)cc1	416% (active)	120% (active)	398% (active)	inactive				
C=CCn1c(=S)[nH]c2nc3c(cc2c1=O)CCCC3		34% (active)	152% (active)	inactive	inactive			
Cc1ccc(NC(=O)CN(C)C(=O)CCOc2ccccc2C)cc1				inactive	inactive	inactive	inactive	
CN(C)c1ccc(NC(=O)COC(=O)c2cc(Cl)ccc2[N+](=O)[O-])cc1				inactive	inactive	inactive	inactive	
CC(=O)NC(CC(=O)O)C(=O)O (stereo not given)				inactive	inactive	inactive	inactive	
